Laboratory results published in PubChem BioAssay AID720543 (The Scripps Research Institute Molecular Screening Center, 2013).
The whole screen tested about 370,000 compounds, of which about 2,000 (0.54%) were called active. The sample holds actives, similar compounds and a random draw of the others, so the mix is not that of the screen. Values without a mark were called inactive.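 Rule for the calls: active = inhibition exceeding the mean over every tested compound plus 3 SD (cut at about 30% in these data); inactive = the rest.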

These molecules were tested against (Lyso)-N-acylphosphatidylethanolamine lipase (Mus musculus) (UniProt Q8VD66) (assay: ABHD4 inhibitors, primary screen, biochemical, fluorescence polarization, mouse (AID 720543;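 note: 0% = plate median of compound wells and 100% = S159A mutant with DMSO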)). Conditions: purified mABHD4, FP-Rh probe fluorescence polarization; at 8.92 µM; active compounds read high.
Chain of (Lyso)-N-acylphosphatidylethanolamine lipase (Mus musculus) (Q8VD66 whole entry, looked up): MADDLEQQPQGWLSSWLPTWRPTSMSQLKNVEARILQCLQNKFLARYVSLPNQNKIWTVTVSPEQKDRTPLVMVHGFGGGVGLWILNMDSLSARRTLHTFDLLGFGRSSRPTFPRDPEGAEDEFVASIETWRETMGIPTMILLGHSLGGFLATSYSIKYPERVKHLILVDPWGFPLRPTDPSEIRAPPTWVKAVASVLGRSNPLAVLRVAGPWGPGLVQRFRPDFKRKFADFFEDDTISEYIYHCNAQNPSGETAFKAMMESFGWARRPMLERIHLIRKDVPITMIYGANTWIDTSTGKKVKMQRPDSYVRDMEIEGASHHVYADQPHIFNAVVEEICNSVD
Outline: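 Assay system: Wild-type mouse ABHD4 protein | Medium: HEPES pH 7.0 buffer, 150 mM NaCl, 0.01% Pluronic F-127 | Incubation: Enzyme–compound pre-incubation 45 min, then probe 60 min, both 25 °C | Technique: Fluorescence polarization with parallel and perpendicular emission, 525/598 nm | Evaluation: % inhibition of FP-Rh probe binding versus controls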

SMILES	inhibition
Clc1ccc([C@@H]2CC3CCC2N3)cn1 (stereo not given in full)	7.57%
COc1ccc(NC(=O)N2CCC3(CC2)OCCO3)c(OC)c1	2.18%
O=c1c2ccccc2[nH]c(=S)n1-c1cccc(Cl)c1	6.67%
CCOc1ccc(-c2cc(C)[n+](CCN(CC)CC)c(-c3ccc(OCC)cc3)c2)cc1	5.92%
CCOc1cccc(=NC2CCCCC2)c2c(C)[nH]c(C)c12	34.4% (active)
CC12CN3CC(C)(CN(C1)C3c1cccs1)C2 (stereo not given)	2.23%
CO[C@H]([C@H](C)/C=C/N(C)C=O)[C@@H](C)C(=O)CC[C@H](C)[C@H](O)[C@H](C)[C@H]1OC(=O)/C=C/C(C)=C/[C@H](O)[C@H](OC)C[C@@H]2C=CC[C@@H](C[C@H](OC)[C@@]3(CO3)[C@@H](OC)C[C@@H](OC)[C@@H]1C)O2	-6.78%
c1ccc(C2NCc3ccccc3-n3cccc32)cc1 (stereo not given)	6.15%
C/C=C/CC1(CC)C(=O)NC(=S)NC1=O	5.1%
COc1cc(-n2c(=S)[nH]c3ccc(C)cc3c2=O)c(Cl)cc1Cl	36.9% (active)
